Data published in ChEMBL document CHEMBL1125212, “Dual-action cephalosporins: cephalosporin 3'-quinolone carbamates” (J Med Chem, 1991).
Values after ≈ are worked out from the molar mass of the structure shown.

Key:
[1] = tested on: Staphylococcus aureus; assay: animal or person; details: in Mus musculus
[2] = tested on: Serratia marcescens; assay: The compound was tested in vitro for minimum inhibitory concentration against Serratia marcescens 1071; type: functional
How it was run: (§1)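 Agar dilution on Mueller-Hinton agar using 2-fold serial dilutions, giving final 128 to 0.0156 μg/mL (extended to 0.000977 μg/mL where needed). Inoculum was overnight broth culture diluted 100-fold, about 3×10^4 CFU/spot, applied by replicator. MIC read after overnight incubation at 36 °C.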

[3] = tested on: Streptococcus pneumoniae; assay: (§2) Effective dose against mouse infected with Streptococcus pneumoniae 6301(LDs-5623); type: functional
How it was run: (§3)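 Mouse protection test in CD1 Swiss albino mice (18-20 g) given an intraperitoneal challenge (0.5 mL of diluted culture), expressed as a multiple of LD50. A single subcutaneous dose of 1.0 mL test solution was given at the dorsal neck base within 5 min of infection. Dose range 250 to 0.05 mg/kg. Six mice per group. ED50 (protective dose) by Reed-Muench.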

[4] = tested on: Micrococcus luteus; assay: The compound was tested in vitro for minimum inhibitory concentration against Micrococcus luteus ATCC 9341; type: functional
How it was run: as §1

[5] = tested on: Escherichia coli; assay: Inhibitory activity on replicative DNA biosynthesis in Escherichia coli H560 (permeabilised cells); type: functional, organism-based
How it was run: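 E. coli H560 cells permeabilized with toluene. ATP-dependent incorporation of [3H]thymidine into trichloroacetic acid-insoluble material was measured. IC50 taken as the concentration giving 50% inhibition.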

[6] = tested on: Pseudomonas aeruginosa; assay: (§4) Effective dose against mouse infected with Pseudomonas aeruginosa 8780 (LDs-240); type: functional
How it was run: (§5)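 CD1 Swiss albino mice (18-20 g) infected intraperitoneally with 0.5 mL of diluted bacterial suspension. Challenge expressed as a multiple of LD50. Drug given subcutaneously at the dorsal neck base within 5 min of infection (1.0 mL), with a second treatment 3 h after infection. Dose range 250 to 0.05 mg/kg. Six mice per group. ED50 by the Reed-Muench method.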

[7] = tested on: Citrobacter freundii; assay: The compound was tested in vitro for minimum inhibitory concentration against Citrobacter Freundii BS-16; type: functional
How it was run: as §1

[8] = tested on: Staphylococcus aureus; assay: The compound was tested in vitro for minimum inhibitory concentration against Staphylococcus aureus 67-0; type: functional
How it was run: as §1

[9] = tested on: Klebsiella pneumoniae; assay: The compound was tested in vitro for minimum inhibitory concentration against Klebsiella pneumoniae A; type: functional
How it was run: as §1

[10] = tested on: Staphylococcus aureus; assay: (§6) The compound was tested in vitro for minimum inhibitory concentration against Staphylococcus aureus 753; type: functional, staphylococcus aureus smith
How it was run: as §1

[11] = tested on: Streptococcus pyogenes; assay: The compound was tested in vitro for minimum inhibitory concentration against Streptococcus pyogenes; type: functional
How it was run: (§7)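 Streptococci tested by agar dilution on brain heart infusion agar with 20 units/mL bovine liver catalase. Final drug range 128 to 0.0156 μg/mL by 2-fold steps, extended to 0.000977 μg/mL when required. Inoculum about 3×10^4 CFU/spot from overnight broth diluted 100-fold. MIC after overnight incubation at 36 °C.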

[12] = tested on: Proteus vulgaris; assay: The compound was tested in vitro for minimum inhibitory concentration against Proteus vulgaris 1028 BC; type: functional
How it was run: (§8)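 Proteus MICs by agar dilution on Mueller-Hinton medium containing 3% agar. Serial 2-fold dilutions gave final 128 to 0.0156 μg/mL (further to 0.000977 μg/mL). Inoculum was overnight broth diluted 100-fold, about 3×10^4 CFU/spot. Plates read after overnight incubation at 36 °C.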

[13] = tested on: Enterococcus faecalis; assay: The compound was tested in vitro for minimum inhibitory concentration against Enterococcus faecalis ATCC 29212; type: functional
How it was run: as §1

[14] = tested on: Proteus mirabilis; assay: The compound was tested in vitro for minimum inhibitory concentration against Proteus mirabilis 90; type: functional
How it was run: as §8

[15] = tested on: Streptococcus pneumoniae; assay: The compound was tested in vitro for minimum inhibitory concentration against Streptococcus pneumoniae 6301; type: functional
How it was run: as §7

[16] = species on record: Mus musculus; assay: as §2; type: functional
How it was run: as §3

[17] = tested on: Escherichia coli; assay: The compound was tested in vitro for minimum inhibitory concentration against Escherichia coli ATCC 25922; type: functional
How it was run: as §1

[18] = tested on: Escherichia coli; assay: The compound was evaluated for the inhibition of [14C]- Pen G binding to Escherichia coli UB1005 penicillin-binding protein 3 60 kDa.
How it was run: (§9)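 Membranes from sonicated E. coli UB1005 were solubilized. Binding to penicillin-binding proteins was measured as inhibition of [14C]penicillin G binding.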

[19] = tested on: Escherichia coli; assay: The compound was evaluated for the inhibition of [14C]- Pen G binding to Escherichia coli UB1005 penicillin-binding protein 1b 90 kDa.
How it was run: as §9

[20] = species on record: Mus musculus; assay: as §4; type: functional
How it was run: as §5

[21] = tested on: Escherichia coli; assay: The compound was tested in vitro for minimum inhibitory concentration against Escherichia coli 257; type: functional
How it was run: as §1

[22] = tested on: Escherichia coli; assay: Minimum inhibitory concentration required to inhibit the activity of Escherichia coli UB1005; type: functional
How it was run: as §1

[23] = tested on: Escherichia coli; assay: The compound was evaluated for the inhibition of [14C]- Pen G binding to Escherichia coli UB1005 penicillin-binding protein 2 66 kDa.
How it was run: as §9

[24] = tested on: Staphylococcus aureus; assay: as §6; type: functional
How it was run: as §1

[25] = tested on: Pseudomonas aeruginosa; assay: The compound was tested in vitro for minimum inhibitory concentration against Pseudomonas aeruginosa 8780; type: functional
How it was run: as §1

[26] = tested on: Escherichia coli; assay: Minimum inhibitory concentration required to inhibit the activity of Escherichia coli ATCC 25922; type: functional
How it was run: as §1

[27] = tested on: Enterobacter cloacae; assay: The compound was tested in vitro for minimum inhibitory concentration against Enterobacter cloacae P99; type: functional
[28] = tested on: Pseudomonas aeruginosa; assay: The compound was tested in vitro for minimum inhibitory concentration against Pseudomonas aeruginosa 18S/H; type: functional
How it was run: as §1

[29] = tested on: Escherichia coli; assay: Minimum inhibitory concentration for inhibition of [14C]- Pen G binding to Escherichia coli UB1005; type: functional
How it was run: as §9

[30] = tested on: Staphylococcus aureus; assay: (§10) The compound was tested in vitro for minimum inhibitory concentration against Staphylococcus aureus smith; type: functional
How it was run: as §1

[31] = species on record: Mus musculus; assay: Effective dose against mouse infected with Staphylococcus aureus 753 (MR) (LDs-6); type: functional
How it was run: as §3

[32] = tested on: Escherichia coli; assay: The compound was evaluated for the inhibition of [14C]- Pen G binding to Escherichia coli UB1005 penicillin-binding protein 1a 90 kDa.
How it was run: as §9

[33] = tested on: Escherichia coli; assay: The compound was tested in vitro for minimum inhibitory concentration against Escherichia coli TEM-1; type: functional
How it was run: as §1

[34] = tested on: Staphylococcus aureus; assay: as §10; type: functional; remark: listed apart in the source
How it was run: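 Agar dilution MIC on Mueller-Hinton agar. Compounds were serially diluted 2-fold in water; final agar concentrations ran from 128 to 0.0156 μg/mL, extended to 0.000977 μg/mL for very active compounds. Spots were inoculated by replicator with overnight broth cultures diluted 100-fold, about 3×10^4 CFU/spot. MIC was read after overnight incubation at 36 °C.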

| SMILES | MIC [2] | MIC [4] | IC50 [5] | MIC [7] | MIC [8] | MIC [9] | MIC [10] | MIC [11] | MIC [12] | MIC [13] | MIC [14] | MIC [15] | ED50 [16] | MIC [17] | Inhibitory concentration [18] | Inhibitory concentration [19] | ED50 [20] | MIC [21] | Inhibitory concentration [23] | MIC [25] | other results |
| --- | --- | --- | --- | --- | --- | --- | --- | --- | --- | --- | --- | --- | --- | --- | --- | --- | --- | --- | --- | --- | --- |
| O=C(O)c1cn(C2CC2)c2cc(N3CCNCC3)c(F)cc2c1=O [CIPROFLOXACIN] | 0.063 µg/mL (≈ 0.19 µM) | 2 µg/mL (≈ 6.04 µM) | 0.3 µg/mL (≈ 0.905 µM) | 0.031 µg/mL (≈ 0.0936 µM) | 0.5 µg/mL (≈ 1.51 µM) | 0.25 µg/mL (≈ 0.754 µM) | 0.25 µg/mL (≈ 0.754 µM) | 0.5 µg/mL (≈ 1.51 µM) | 0.016 µg/mL (≈ 0.0483 µM) | 1 µg/mL (≈ 3.02 µM) | 0.063 µg/mL (≈ 0.19 µM) | 1 µg/mL (≈ 3.02 µM) |  |  |  |  |  |  |  |  | ED50 [1]: 2 mg/kg; ED50 [3]: > 50 mg/kg; ED50 [6]: 3 mg/kg |
| CO/N=C(\C(=O)N[C@@H]1C(=O)N2C(C(=O)O)=C(COC(=O)N3CCN(c4cc5c(cc4F)c(=O)c(C(=O)O)cn5C4CC4)CC3)CS[C@H]12)c1csc(N)n1 | 0.25 µg/mL (≈ 0.324 µM) | 0.031 µg/mL (≈ 0.0402 µM) | 0.9 µg/mL (≈ 1.17 µM) | 0.125 µg/mL (≈ 0.162 µM) | 2 µg/mL (≈ 2.59 µM) | 0.125 µg/mL (≈ 0.162 µM) |  | < 0.016 µg/mL | 0.063 µg/mL (≈ 0.0817 µM) | 0.25 µg/mL (≈ 0.324 µM) | 0.063 µg/mL (≈ 0.0817 µM) | < 0.016 µg/mL | 10 mg/kg | 0.031 µg/mL (≈ 0.0402 µM) | 0.5 µg/mL | 30 µg/mL | 33 mg/kg | 0.031 µg/mL (≈ 0.0402 µM) | > 100 µg/mL | 1 µg/mL (≈ 1.3 µM) | MIC [22]: 0.5 µg/mL (≈ 0.649 µM); MIC [24]: 2 µg/mL (≈ 2.59 µM); MIC [26]: 0.03 µg/mL (≈ 0.0389 µM); MIC [27]: < 0.016 µg/mL; MIC [28]: 1 µg/mL (≈ 1.3 µM); MIC [29]: 0.5 µg/mL (≈ 0.649 µM); MIC [30]: 0.5 µg/mL (≈ 0.649 µM); ED50 [31]: 28 mg/kg; Inhibitory concentration [32]: 100 µg/mL; MIC [33]: 0.063 µg/mL (≈ 0.0817 µM) |
| CO/N=C(\C(=O)N[C@@H]1C(=O)N2C(C(=O)O)=C(COC(C)=O)CS[C@H]12)c1csc(N)n1 [CEFOTAXIME] | 32 µg/mL (≈ 70.3 µM) | 0.031 µg/mL (≈ 0.0681 µM) |  | 32 µg/mL (≈ 70.3 µM) | > 128 µg/mL | 0.031 µg/mL (≈ 0.0681 µM) | > 128 µg/mL | < 0.016 µg/mL | > 128 µg/mL | 0.25 µg/mL (≈ 0.549 µM) | < 0.016 µg/mL | < 0.016 µg/mL | 15 mg/kg | 0.063 µg/mL (≈ 0.138 µM) | < 0.1 µg/mL | 0.5 µg/mL | > 100 mg/kg | 0.031 µg/mL (≈ 0.0681 µM) | 100 µg/mL | 16 µg/mL (≈ 35.1 µM) | MIC [27]: 64 µg/mL (≈ 141 µM); MIC [28]: 128 µg/mL (≈ 281 µM); MIC [34]: 2 µg/mL (≈ 4.39 µM); MIC [29]: 0.06 µg/mL (≈ 0.132 µM); ED50 [31]: > 100 mg/kg; Inhibitory concentration [32]: < 0.1 µg/mL; MIC [33]: 0.063 µg/mL (≈ 0.138 µM) |
